Data published in ChEMBL document CHEMBL4038328, “Structure-Guided Optimization of HIV Integrase Strand Transfer Inhibitors” (J Med Chem, 2017).

What was measured:
[1] = Inhibition of HIV1 integrase strand transfer activity using 5'-end 32P labeled DNA substrate measured after 2 hrs by PAGE based phosphor imaging method; set-up: species or system Human immunodeficiency virus 1
How it was run: (§1)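 Gel-based assay, Mg2+ cofactor: 400 nM integrase with 20 nM DNA substrate 5′-32P-labeled on transferred strand in 50 mM MOPS pH 7.2, 7.5 mM MgCl2, 14 mM 2-mercaptoethanol, inhibitor or DMSO; 2 h at 37 °C. Stopped with formamide/SDS loading buffer; products resolved on 16% denaturing polyacrylamide gels, quantified by phosphorimaging.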

[2] = test system: Human immunodeficiency virus 1; assay: Antiviral activity against VSV-G pseudotyped HIV1 harboring wild-type integrase infected in HOS cells pretreated […] for 3 hrs followed by viral infection measured after 48 hrs by luciferase reporter gene assay; assay type: functional, cell-based; conditions: Human immunodeficiency virus 1, HOS
How it was run: (§2)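 Single-round luciferase HIV-1 vector (pNLNgoMIVR−ΔLUC carrying WT or mutant IN) was pseudotyped with VSV-g by calcium phosphate co-transfection of 293 cells, and supernatant was harvested after 48 h. HOS cells were seeded at 4000/well in DMEM with 5% FBS and 5% newborn calf serum. They were pretreated 3 h at 37 °C with 5–0.0001 μM (11 serial dilutions), then infected for 48 h. Luminescence was normalized to untreated cells, and EC50 came from nonlinear regression.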

[3] = test system: Human immunodeficiency virus 1; assay: Antiviral activity against VSV-G pseudotyped HIV1 harboring integrase Y143R mutant infected in HOS cells pretreated […] for 3 hrs followed by viral infection measured after 48 hrs by luciferase reporter gene assay; assay type: functional, cell-based; conditions: Human immunodeficiency virus 1, HOS; how it was run: as §2
[4] = test system: Human immunodeficiency virus 1; assay: Antiviral activity against VSV-G pseudotyped HIV1 harboring integrase N155H mutant infected in HOS cells pretreated […] for 3 hrs followed by viral infection measured after 48 hrs by luciferase reporter gene assay; assay type: functional, cell-based; conditions: Human immunodeficiency virus 1, HOS; how it was run: as §2
[5] = test system: Human immunodeficiency virus 1; assay: Antiviral activity against VSV-G pseudotyped HIV1 harboring integrase G140S/Q148H double mutant infected in HOS cells pretreated […] for 3 hrs followed by viral infection measured after 48 hrs by luciferase reporter gene assay; assay type: functional, cell-based; conditions: Human immunodeficiency virus 1, HOS; how it was run: as §2
HOS = assay: Cytotoxicity against HOS cells assessed as reduction in cell viability after 48 hrs by ATPLite luminescence assay; assay type: cell-based; conditions: human, hos, 48 h
How it was run: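 HOS cells seeded at 4000 per well the day before, exposed to compounds over 250 to 0.05 μM at 37 °C for 48 h. ATP measured by luminescence after lysis and 20 min signal development at room temperature.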

[6] = test system: Human immunodeficiency virus 1; assay: Selectivity ratio of EC50 for VSV-G pseudotyped HIV1 harboring integrase Y143R mutant infected in HOS cells to EC50 for VSV-G pseudotyped HIV1 harboring wild-type integrase infected in HOS cells; assay type: functional
How it was run: (§3)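 Fold change is the EC50 against the mutant-IN vector divided by the EC50 against the WT-IN vector. Both come from the single-round luciferase infectivity assay in HOS cells, with a 3 h compound pretreatment followed by 48 h infection.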

[7] = test system: Human immunodeficiency virus 1; assay: Selectivity ratio of EC50 for VSV-G pseudotyped HIV1 harboring integrase N155H mutant infected in HOS cells to EC50 for VSV-G pseudotyped HIV1 harboring wild-type integrase infected in HOS cells; assay type: functional; how it was run: as §3
[8] = test system: Human immunodeficiency virus 1; assay: Selectivity ratio of EC50 for VSV-G pseudotyped HIV1 harboring integrase G140S/Q148H mutant infected in HOS cells to EC50 for VSV-G pseudotyped HIV1 harboring wild-type integrase infected in HOS cells; assay type: functional; how it was run: as §3
[9] = Inhibition of HIV1 integrase 3' processing activity using 5'-end 32P labeled DNA substrate measured after 2 hrs by PAGE based phosphor imaging method; set-up: species or system Human immunodeficiency virus 1; how it was run: as §1

CC(C)NC(=O)/C=C/c1cnc2c(c1)c(N)c(C(=O)NCc1ccc(F)cc1F)c(=O)n2O
IC50 [1]: 6 nM | EC50 [2]: 2.1 nM | EC50 [3]: 11 nM | EC50 [4]: 12 nM | EC50 [5]: 286 nM | CC50 (HOS): > 250000 nM | Ratio EC50 [6]: 5 | Ratio EC50 [7]: 6 | Ratio EC50 [8]: 136

CN(C)C(=O)/C=C/c1cnc2c(c1)c(N)c(C(=O)NCc1ccc(F)cc1F)c(=O)n2O
IC50 [1]: 5 nM | EC50 [2]: 1.6 nM | EC50 [3]: 7.2 nM | EC50 [4]: 15 nM | EC50 [5]: 58 nM | CC50 (HOS): > 250000 nM | Ratio EC50 [6]: 5 | Ratio EC50 [7]: 9 | Ratio EC50 [8]: 36

Nc1c(C(=O)NCc2ccc(F)cc2F)c(=O)n(O)c2ncc(CCCC3CCCCC3)cc12
IC50 [9]: 289000 nM | EC50 [2]: 53 nM | EC50 [3]: 112 nM | EC50 [4]: 146 nM | CC50 (HOS): 27400 nM | Ratio EC50 [6]: 2 | Ratio EC50 [7]: 3

COC(=O)CNc1c(C(=O)NCc2ccc(F)cc2F)c(=O)n(O)c2nc(OC)ccc12
IC50 [9]: 20000 nM | IC50 [1]: 42 nM | EC50 [2]: 32 nM | EC50 [3]: 52 nM | EC50 [4]: 1260 nM | CC50 (HOS): 12000 nM | Ratio EC50 [6]: 2 | Ratio EC50 [7]: 39

O=C(NCc1ccc(F)cc1F)c1c(O)c2ccc(N3CCOCC3)nc2n(O)c1=O
IC50 [9]: > 333000 nM | IC50 [1]: 1900 nM

COC(=O)CNc1c(C(=O)NCc2ccc(F)cc2F)c(=O)n(O)c2nc(N3CCOCC3)ccc12
IC50 [9]: > 333000 nM | IC50 [1]: 6200 nM

Nc1c(C(=O)NCc2ccc(F)cc2F)c(=O)n(O)c2nc(N3CCOCC3)ccc12
IC50 [9]: > 333000 nM | IC50 [1]: 54000 nM

Nc1c(C(=O)NCc2ccc(F)cc2F)c(=O)n(O)c2ncc(CCc3ccccc3)cc12
IC50 [9]: 48000 nM | IC50 [1]: 14 nM | EC50 [2]: 5.6 nM | EC50 [3]: 5.5 nM | EC50 [4]: 21 nM | EC50 [5]: 140 nM | CC50 (HOS): 18000 nM | Ratio EC50 [6]: 1 | Ratio EC50 [7]: 4 | Ratio EC50 [8]: 25

CN(C)C(=O)CCc1cnc2c(c1)c(N)c(C(=O)NCc1ccc(F)cc1F)c(=O)n2O
IC50 [1]: 8 nM | EC50 [2]: 1.3 nM | EC50 [3]: 6 nM | EC50 [4]: 6.8 nM | EC50 [5]: 16 nM | CC50 (HOS): > 250000 nM | Ratio EC50 [6]: 5 | Ratio EC50 [7]: 5 | Ratio EC50 [8]: 12

Nc1c(C(=O)NCc2ccc(F)cc2F)c(=O)n(O)c2ncc(CCC(=O)NCCO)cc12
IC50 [1]: 2 nM | EC50 [2]: 263 nM | CC50 (HOS): > 250000 nM

Nc1c(C(=O)NCc2ccc(F)cc2F)c(=O)n(O)c2ncc(CCCCc3ccccc3)cc12
IC50 [9]: 42000 nM | EC50 [2]: 11 nM | EC50 [3]: 4.7 nM | EC50 [4]: 39 nM | EC50 [5]: 128 nM | CC50 (HOS): 13000 nM | Ratio EC50 [6]: 0.4 | Ratio EC50 [7]: 4 | Ratio EC50 [8]: 12

Nc1c(C(=O)NCc2ccc(F)cc2F)c(=O)n(O)c2ncc(CCCOCCO)cc12
IC50 [9]: 1500 nM | IC50 [1]: 2 nM | EC50 [2]: 1.6 nM | EC50 [3]: 1.2 nM | EC50 [4]: 4.2 nM | EC50 [5]: 35 nM | CC50 (HOS): > 250000 nM | Ratio EC50 [6]: 0.8 | Ratio EC50 [7]: 3 | Ratio EC50 [8]: 22
